The source made the active and inactive calls. The rule behind the calls is not given here.
Assays:
[1] = target: T1, Histone deacetylase (Mus musculus) (UniProt Q8VH37+Q9Z2V6+Q9Z2V5+O09106+Q8C2B3+P70288+O88895+Q91WA3+Q99N13+Q6NZM9+Q6P3E7); assay: Inhibition of HDAC in MEF assessed as increase in histone H3 acetylation at 5 uM after 6 hrs by Western blot analysis; type: cell-based
In short: (§1)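 Histones acid-extracted in 0.2 N HCl overnight at 4°C; protein measured by BCA. Samples run on 4-12% gels and transferred to nitrocellulose, blocked in 5% BSA. Probed overnight at 4°C for acetyl-H3K9, H3K18, H4K5, H4K8 and total H3/H4, then with IRDye secondaries; infrared imaging.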

[2] = target: Histone deacetylase (Homo sapiens) (UniProt Q13547+O15379+Q9UBN7+Q92769+Q9UQL6+Q8WUI4+Q9BY41+Q96DB2+P56524+Q9UKV0+Q969S8); assay: Inhibition of HDAC (unknown origin) at 5 uM; type: protein assay
[3] = target: T1, Histone deacetylase (Mus musculus); assay: Inhibition of HDAC in MEF assessed as increase in histone H4K8 acetylation at 5 uM after 6 hrs by Western blot analysis; type: cell-based; in short: as §1
[4] = target: T1, Histone deacetylase (Mus musculus); assay: Inhibition of HDAC in MEF assessed as increase in histone H3 acetylation at 6.1 uM after 24 hrs by Western blot analysis; type: cell-based; in short: as §1
[5] = target: T1, Histone deacetylase (Mus musculus); assay: Inhibition of HDAC in MEF assessed as increase in histone H3 acetylation at 10 to 20 uM after 6 hrs by Western blot analysis; type: cell-based; in short: as §1
[6] = target: T1, Histone deacetylase (Mus musculus); assay: Inhibition of HDAC in MEF assessed as increase in histone H4 acetylation at 10 uM after 6 hrs by Western blot analysis; type: cell-based; in short: as §1
[7] = target: T1, Histone deacetylase (Mus musculus); assay: Inhibition of HDAC in MEF assessed as increase in histone H3K18 acetylation at 5 uM after 6 hrs by Western blot analysis; type: cell-based; in short: as §1
[8] = target: T1, Histone deacetylase (Mus musculus); assay: Inhibition of HDAC in MEF assessed as increase in histone H3K18 acetylation at 6.1 uM after 24 hrs by Western blot analysis; type: cell-based; in short: as §1
[9] = target: T1, Histone deacetylase (Mus musculus); assay: Inhibition of HDAC in MEF assessed as increase in histone H3K9 acetylation at 5 uM after 6 hrs by Western blot analysis; type: cell-based; in short: as §1
[10] = target: T1, Histone deacetylase (Mus musculus); assay: Inhibition of HDAC in MEF assessed as increase in histone H4 acetylation at 5 uM after 6 hrs by Western blot analysis; type: cell-based; in short: as §1
[11] = target: T1, Histone deacetylase (Mus musculus); assay: Inhibition of HDAC in mouse FL5.12 cells assessed as increase in histone H3 acetylation at 10 uM after 6 hrs by Western blot analysis; type: cell-based; in short: as §1
[12] = target: T1, Histone deacetylase (Mus musculus); assay: Inhibition of HDAC in MEF assessed as increase in histone H3K9 acetylation at 6.1 uM after 24 hrs by Western blot analysis; type: cell-based; in short: as §1
[13] = target: T1, Histone deacetylase (Mus musculus); assay: Inhibition of HDAC in MEF assessed as increase in histone H4K5 acetylation at 5 uM after 6 hrs by Western blot analysis; type: cell-based; in short: as §1
[14] = target: T1, Histone deacetylase (Mus musculus); assay: Inhibition of HDAC in MEF assessed as increase in histone H4K5 acetylation at 10 uM after 6 hrs by Western blot analysis; type: cell-based; in short: as §1

inhibition [1]: inactive
inhibition [2]: 60 to 75%
inhibition [3]: inactive
inhibition [4]: inactive
inhibition [5]: inactive
inhibition [6]: inactive
inhibition [7]: inactive
inhibition [8]: inactive
inhibition [9]: inactive
inhibition [10]: inactive
inhibition [11]: inactive
inhibition [12]: inactive
inhibition [13]: inactive
inhibition [14]: inactive
SMILES: CCCCCCCCc1ccc(CCC(N)(CO)COP(=O)(O)O)cc1 (centres undefined)
